Measured values taken from article PMC3563353 (Bioconjugate chemistry, 2012).
Entries after “also recorded” stand apart in the source; their conditions may differ.

Columns and labels:
[1] = test system: MC4R; settings: cell lines engineered to overexpress MC4R; cited from earlier work
[2] = test system: MC5R; settings: cell lines engineered to overexpress MC5R; cited from earlier work
[3] = test system: A375/MC1R and A375 xenograft tumors; experiment: In vivo fluorescence imaging of bilateral A375 / A375/MC1R xenograft tumors; design: species or system nu/nu mice; settings: p<0.05
[4] = test system: B16F10 xenograft tumors; format: in vivo, nu/nu mice; settings: 3 nmol/kg i.v., melanotic B16F10 xenograft
[5] = test system: B16F10 cells; experiment: In vitro MC1R probe uptake study by fluorescence microscopy, B16F10 cells; format: cell-based, mouse
How it was run: (§1)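 Cy5-conjugated MC1R ligand probe at 15 nM in medium, on live cells (1 × 10^4/well) grown 16 h on glass coverslips. Cells: A375/MC1R (stable hMC1R transfectant, 300 μg/ml G418) or melanotic B16F10-Luc; DMEM, 10% FBS, 37°C, 5% CO2. Imaged by fluorescence microscopy from 40 s to 15 min. For blocking, 10 min pre-incubation with 2 μM NDP-α-MSH.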

[6] = test system: A375/MC1R cells; experiment: In vitro MC1R probe uptake study by fluorescence microscopy, A375/MC1R cells; format: cell-based, human; settings: 10 minute pre-incubation with 2 μM NDP-α-MSH before probe
How it was run: as §1

4-phenylbutyryl-His-DPhe-Arg-Trp-Gly-Lys
affinity for MC4R (in words) [1]: high nanomolar
affinity for MC5R (in words) [2]: high nanomolar

CC1(C)C(=CC=C2CCCC(C=CC3=[N+](CCCCS(=O)(=O)O)c4ccc(S(=O)(=O)[O-])cc4C3(C)C)=C2Oc2ccc(S(=O)(=O)O)cc2)N(CCCCCC(=O)NCCN2C(=O)CC(SCCC(=O)NCCCC[C@H](NC(=O)CNC(=O)[C@H](Cc3c[nH]c4ccccc34)NC(=O)[C@H](CCCNC(=N)N)NC(=O)[C@@H](Cc3ccccc3)NC(=O)[C@H](Cc3c[nH]cn3)NC(=O)CCCc3ccccc3)C(N)=O)C2=O)c2ccc(S(=O)(=O)O)cc21 (stereo partly drawn) [MC1RL-800, 4-phenylbutyryl-His-DPhe-Arg-Trp-Gly-Lys(Mpr-IRDye800CW)-NH2]
tumor uptake with co-injection of excess NDP-α-MSH peptide (in words) [3]: significantly blocked
fluorescence detection in B16F10 tumors with the Optix MX3 imaging system [4]: not detectable

CCN1C(=CC=CC=CC2=[N+](CCCCCC(=O)NCCN3C(=O)CC(SCCC(=O)NCCCC[C@H](NC(=O)CNC(=O)[C@H](Cc4c[nH]c5ccccc45)NC(=O)[C@H](CCCNC(=N)N)NC(=O)[C@@H](Cc4ccccc4)NC(=O)[C@H](Cc4c[nH]cn4)NC(=O)CCCc4ccccc4)C(N)=O)C3=O)c3ccc(S(=O)(=O)O)cc3C2(C)C)C(C)(C)c2cc(S(=O)(=O)[O-])ccc21 (stereo partly shown) [MC1RL-Cy5]
probe uptake by B16F10 cells after blocking with NDP-α-MSH ([5]; B16F10 cells pre-incubated with unlabeled NDP-α-MSH before probe): blocking of probe-uptake was also observed; also recorded: completely blocked
probe uptake by B16F10 cells ([5]; melanotic B16F10 cells with endogenous MC1R, 15 nM probe, 5 min time-point): Probe uptake was also observed; also recorded: internalization of probe into the cells
binding and uptake of probe after blocking with NDP-α-MSH [6]: No binding or uptake; also recorded: completely blocked
